{"source": "ChEMBL document CHEMBL1133167", "about": "“Synthesis and opioid receptor affinity of morphinan and benzomorphan derivatives: mixed kappa agonists and mu agonists/antagonists as potential pharmacotherapeutics for cocaine dependence” (J Med Chem, 2000)", "key": {"[1]": {"molecular_target": "Kappa-type opioid receptor (Cavia porcellus, UniProt P41144)", "sequence (P41144 whole entry)": "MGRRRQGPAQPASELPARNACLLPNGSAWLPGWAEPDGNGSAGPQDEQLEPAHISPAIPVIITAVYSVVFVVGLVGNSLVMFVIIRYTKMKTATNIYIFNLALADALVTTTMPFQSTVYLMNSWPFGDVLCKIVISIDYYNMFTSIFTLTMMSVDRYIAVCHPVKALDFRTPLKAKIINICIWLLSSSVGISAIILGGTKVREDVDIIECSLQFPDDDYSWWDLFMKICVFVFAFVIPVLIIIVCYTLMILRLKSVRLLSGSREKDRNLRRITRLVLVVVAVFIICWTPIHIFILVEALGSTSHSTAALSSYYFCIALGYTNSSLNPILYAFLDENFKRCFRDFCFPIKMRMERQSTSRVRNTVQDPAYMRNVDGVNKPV", "experiment": "Binding affinity towards Opioid receptor kappa 1 by displacing the radioligand [3H]U-69593 from guinea pig brain membrane", "method_in_brief": "(§1)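 Guinea pig brain membranes (homogenised, preincubated 37 °C 30 min, washed), 500 µg protein, with 12 concentrations of compound in 50 mM Tris-HCl pH 7.5 at 25 °C for 60 min. Nonspecific binding defined with 1 µM naloxone. Glass-fibre filtration, with PEI-soaked filters for kappa. IC50 by log-probit fit; three experiments in triplicate, mean ± SEM.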"}, "[2]": {"molecular_target": "Mu-type opioid receptor (Cavia porcellus, UniProt P97266)", "sequence (P97266 whole entry)": "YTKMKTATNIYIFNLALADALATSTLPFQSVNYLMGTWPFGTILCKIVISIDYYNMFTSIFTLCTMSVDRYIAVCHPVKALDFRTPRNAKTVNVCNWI", "experiment": "Binding affinity towards Opioid receptor mu 1 by displacing the radioligand [3H]DAMGO from guinea pig brain membrane", "method_in_brief": "as §1"}, "[3]": {"experiment": "Binding affinity towards Opioid receptor delta 1 by displacing the radioligand [3H]naltrindole from guinea pig brain membrane"}, "[4]": {"molecular_target": "Opioid receptor (mu and kappa) (Cavia porcellus) (UniProt P41144+P97266)", "sequence (P41144 whole entry, looked up)": "as the sequence (P41144 whole entry) above", "sequence (P97266 whole entry, looked up)": "as the sequence (P97266 whole entry) above", "experiment": "Selectivity kappa/mu", "format": "protein assay"}, "[5]": {"species_on_record": "Cavia porcellus", "experiment": "Selectivity kappa/delta"}}, "note": "Where a name gives a salt, the structure may show the parent alone."}
{"smiles": "Oc1ccc2c(c1)[C@@]13CCCC[C@H]1[C@@H](C2)N(CC1CCC1)CC3", "note": "[BUTORPHAN]", "values": [{"measurement": "Ki", "setting": "[1]", "value": 0.073, "unit": "nM"}]}
{"smiles": "CC[C@@]12CCN(CC3CC3)C(C(=O)c3ccc(O)cc31)[C@@H]2C", "note": "[ETHYLKETOCYCLAZOCINE]", "values": [{"measurement": "Ki", "setting": "[2]", "value": 0.78, "unit": "nM"}, {"measurement": "Ki", "setting": "[3]", "value": 3.4, "unit": "nM"}]}
{"smiles": "CN1CC[C@]23CCCC[C@H]2[C@H]1Cc1ccc(O)cc13", "note": "[LEVORPHANOL HYDROCHLORIDE]", "values": [{"measurement": "Ki", "setting": "[2]", "value": "[…]"}, {"measurement": "Ki", "setting": "[1]", "value": 2.3, "unit": "nM"}, {"measurement": "Selectivity", "setting": "[4]", "value": "[…]"}, {"measurement": "Selectivity", "setting": "[5]", "value": "[…]"}]}
{"smiles": "Oc1ccc2c(c1)[C@@]13CCCC[C@H]1[C@@H](C2)N(CC1CC1)CC3", "note": "[CYCLORPHAN]", "values": [{"measurement": "Ki", "setting": "[1]", "value": 0.053, "unit": "nM"}]}
{"smiles": "O=C1c2ccc(O)cc2C23CCCCC2C1N(CC1CC1)CC3", "note": "(single isomer, unassigned; (-))", "values": [{"measurement": "Ki", "setting": "[2]", "value": 240, "unit": "nM"}, {"measurement": "Ki", "setting": "[1]", "value": 24, "unit": "nM"}, {"measurement": "Selectivity", "setting": "[4]", "value": 1}, {"measurement": "Selectivity", "setting": "[5]", "value": 6}]}
{"smiles": "C[C@H]1C2C(=O)c3ccc(O)cc3[C@@]1(C)CCN2CC1CCCO1", "note": "(some centres not stated)", "values": [{"measurement": "Ki", "setting": "[1]", "value": 720, "unit": "nM"}]}
{"smiles": "C[C@H]1[C@H]2Cc3ccc(O)cc3[C@]1(C)CCN2CC1CC1", "note": "[CYCLAZOCINE]", "values": [{"measurement": "Ki", "setting": "[1]", "value": 0.052, "unit": "nM"}]}
{"smiles": "Oc1ccc2c(c1)[C@@]13CCCCC1[C@@H](C2)N(C[C@@H]1CCCO1)CC3", "note": "(some centres not stated)", "values": [{"measurement": "Ki", "setting": "[2]", "value": 0.01, "unit": "nM"}, {"measurement": "Ki", "setting": "[1]", "value": 0.15, "unit": "nM"}, {"measurement": "Selectivity", "setting": "[4]", "value": 0.066}, {"measurement": "Selectivity", "setting": "[5]", "value": 2}]}
{"smiles": "O=C1c2ccc(O)cc2C23CCCCC2C1N(CC1CCCO1)CC3", "note": "(single isomer, unassigned; (-))", "values": [{"measurement": "Ki", "setting": "[2]", "value": 0.38, "unit": "nM"}, {"measurement": "Ki", "setting": "[1]", "value": 0.18, "unit": "nM"}, {"measurement": "Selectivity", "setting": "[4]", "value": 2}, {"measurement": "Selectivity", "setting": "[5]", "value": 6}]}
